Results from ChEMBL document CHEMBL3525957, “Stereospecific metabolism of itraconazole by CYP3A4: dioxolane ring scission of azole antifungals” (Drug Metab Dispos, 2012).
Values belong to the compound of their own block, whether it stands above or below them.

Columns and labels:
Cytochrome P450 3A4 [1] = target: T1, Cytochrome P450 3A4 (Homo sapiens, UniProt P08684); test: Drug metabolism of the compound assessed as CYP3A4 (unknown origin)-mediated 1-sec-butyl-4-(4-(4-(4-(3-hydroxy-2-oxopropoxy)phenyl)piperazin-1-yl)phenyl)-1H-1,2,4-triazol-5(4H)-one by LC/MS/MS analysis; format: ADME
T1 sequence (P08684 whole entry): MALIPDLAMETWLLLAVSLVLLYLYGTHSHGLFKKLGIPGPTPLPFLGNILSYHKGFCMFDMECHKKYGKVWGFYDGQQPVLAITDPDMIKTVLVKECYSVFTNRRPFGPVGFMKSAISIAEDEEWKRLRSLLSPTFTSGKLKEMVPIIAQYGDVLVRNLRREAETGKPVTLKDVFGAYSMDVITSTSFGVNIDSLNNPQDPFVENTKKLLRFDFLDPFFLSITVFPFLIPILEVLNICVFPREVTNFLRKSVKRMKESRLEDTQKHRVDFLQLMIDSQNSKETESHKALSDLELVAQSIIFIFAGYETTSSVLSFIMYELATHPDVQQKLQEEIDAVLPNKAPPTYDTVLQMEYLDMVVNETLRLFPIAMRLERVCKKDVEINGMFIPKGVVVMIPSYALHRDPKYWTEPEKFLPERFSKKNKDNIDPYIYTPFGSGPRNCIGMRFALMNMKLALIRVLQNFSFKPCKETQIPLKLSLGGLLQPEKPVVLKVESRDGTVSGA

Cytochrome P450 3A4 [2] = target: T1, Cytochrome P450 3A4; test: Drug metabolism of the compound assessed as CYP3A4 (unknown origin)-mediated 1-(2,4-dichlorophenyl)-2-(1H-1,2,4-triazol-1-yl)ethanone formation by LC/MS/MS analysis; format: ADME
In short: (§1)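 kcat for M2 formation: trans isomers at 500 nM with CYP3A4 Supersomes (1 pmol) in KPi buffer. 5-min preincubation at 37°C, then NADPH (1 mM final) and 1-min reaction. M2 by LC-MS/MS, m/z 256.0>158.8, ITZ-d5 internal standard, standard curve 0.039–30 nM. kcat = product/time/pmol CYP3A4.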

Cytochrome P450 3A4 [3] = target: T1, Cytochrome P450 3A4; test: Drug metabolism of the compound assessed as CYP3A4 (unknown origin)-mediated 3-(4-(4-(4-(1-sec-butyl-5-oxo-1H-1,2,4-triazol-4(5H)-yl)phenyl)piperazin-1-yl)phenoxy)-2-hydroxypropanal by LC/MS/MS analysis; format: ADME
Cytochrome P450 3A4 [4] = target: T1, Cytochrome P450 3A4; test: Drug metabolism of the compound assessed as CYP3A4 (unknown origin) coexpressing P450 reductase and cytochrome-b5-mediated 3-(4-(4-(4-(1-sec-butyl-5-oxo-1H-1,2,4-triazol-4(5H)-yl)phenyl)piperazin-1-yl)phenoxy)-2-hydroxypropanal after 5 mins by LC/MS/MS analysis in presence of NADPH; format: ADME
Cytochrome P450 3A4 [5] = target: T1, Cytochrome P450 3A4; test: Drug metabolism of the compound assessed as CYP3A4 (unknown origin) coexpressing P450 reductase and cytochrome-b5-mediated 1-(2,4-dichlorophenyl)-2-(1H-1,2,4-triazol-1-yl)ethanone formation at 500 nM after 5 mins by LC/MS analysis in presence of NADPH; format: ADME; conditions: 0.5 µM
Cytochrome P450 3A4 [6] = target: T1, Cytochrome P450 3A4; test: Drug metabolism of the compound assessed as CYP3A4 (unknown origin) coexpressing P450 reductase and cytochrome-b5-mediated 1-sec-butyl-4-(4-(4-(4-(3-hydroxy-2-oxopropoxy)phenyl)piperazin-1-yl)phenyl)-1H-1,2,4-triazol-5(4H)-one after 5 mins by LC/MS/MS analysis in presence of NADPH; format: ADME
Cytochrome P450 3A4 [7] = target: T1, Cytochrome P450 3A4; test: Drug metabolism of the compound assessed as reconstituted CYP3A4 (unknown origin)-mediated 1-(2,4-dichlorophenyl)-2-(1H-1,2,4-triazol-1-yl)ethanone formation at 500 nM after 5 mins by LC/MS analysis in presence of NADPH; format: ADME; conditions: 0.5 µM
Cytochrome P450 3A4 [8] = target: T1, Cytochrome P450 3A4; test: Drug metabolism of the compound assessed as purified CYP3A4 (unknown origin)-mediated 3-(4-(4-(4-(1-sec-butyl-5-oxo-1H-1,2,4-triazol-4(5H)-yl)phenyl)piperazin-1-yl)phenoxy)-2-hydroxypropanal by LC/MS/MS analysis in presence of NADPH; format: ADME
Cytochrome P450 3A4 [9] = target: T1, Cytochrome P450 3A4; test: Drug metabolism of the compound assessed as CYP3A4 (unknown origin) coexpressing P450 reductase and cytochrome-b5-mediated 1-sec-butyl-4-(4-(4-(4-(2,3-dihydroxypropoxy)phenyl)piperazin-1-yl)phenyl)-1H-1,2,4-triazol-5(4H)-one formation after 3 mins by LC/MS/MS analysis; format: ADME; conditions: 0.05 h
Cytochrome P450 3A4 [10] = target: T1, Cytochrome P450 3A4; test: Drug metabolism of the compound assessed as purified CYP3A4 (unknown origin)-mediated 1-sec-butyl-4-(4-(4-(4-(3-hydroxy-2-oxopropoxy)phenyl)piperazin-1-yl)phenyl)-1H-1,2,4-triazol-5(4H)-one by LC/MS/MS analysis in presence of NADPH; format: ADME
[11] = Drug metabolism in human assessed as 1-(2,4-dichlorophenyl)-2-(1H-1,2,4-triazol-1-yl)ethanone level in urine at 400 mg, po measured on day 7 by MS/MS analysis; format: ADME, organism-based; conditions: in vivo
In short: (§2)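 Six subjects (5 male, 1 female) received itraconazole 400 mg orally. Urine collected 24 h before dosing, 0–12 and 12–24 h after, then 24–48, 72–96 and 120–144 h, with volume recorded. 5 ml urine extracted with ethyl acetate. M2 measured by MS/MS at transition m/z 256>158.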

Cytochrome P450 3A4 [12] = target: T1, Cytochrome P450 3A4; test: Drug metabolism of the compound assessed as CYP3A4 (unknown origin) coexpressing P450 reductase and cytochrome-b5-mediated 1-(2,4-dichlorophenyl)-2-(1H-1,2,4-triazol-1-yl)ethanone formation by LC/MS/MS analysis; format: ADME; in short: as §1
Cytochrome P450 3A4 [13] = target: T1, Cytochrome P450 3A4; test: Binding affinity to purified CYP3A4 (unknown origin) coexpressing P450 reductase and cytochrome-b5 by UV-Vis spectrophotometry; format: ADME; conditions: read-out: Ks
[14] = Drug metabolism in human assessed as 1-(2,4-dichlorophenyl)-2-(1H-1,2,4-triazol-1-yl)ethanone level in urine at 400 mg, po measured on day 2 by MS/MS analysis; format: ADME, organism-based; conditions: in vivo; in short: as §2
CYP3A4 = CYP3A4 (Homo sapiens, UniProt P08684); test: Inhibition of CYP3A4 in human liver microsomes using midazolam as substrates at 15 uM after 5 mins by LC/MS analysis in presence of NADPH; format: ADME; conditions: probe midazolam
CYP3A4, sequence (P08684 whole entry): as above

[15] = Drug metabolism in human assessed as 1-(2,4-dichlorophenyl)-2-(1H-1,2,4-triazol-1-yl)ethanone level in urine at 400 mg, po after 24 hrs by MS/MS analysis; format: ADME, organism-based; conditions: in vivo; in short: as §2
[16] = Drug metabolism in human assessed as 1-(2,4-dichlorophenyl)-2-(1H-1,2,4-triazol-1-yl)ethanone level in urine at 400 mg, po measured on day 4 by MS/MS analysis; format: ADME, organism-based; conditions: in vivo; in short: as §2
Cytochrome P450 3A4 [17] = target: T1, Cytochrome P450 3A4; test: Drug metabolism of the compound assessed as CYP3A4 (unknown origin) coexpressing P450 reductase and cytochrome-b5-mediated 1-sec-butyl-4-(4-(4-(4-(2,3-dihydroxypropoxy)phenyl)piperazin-1-yl)phenyl)-1H-1,2,4-triazol-5(4H)-one formation after 1 hr by LC/MS/MS analysis; format: ADME
Cytochrome P450 3A4 [18] = target: T1, Cytochrome P450 3A4; test: Drug level of the compound assessed as CYP3A4 (unknown origin)-mediated metabolite formation treated with keto-ITZ by LC/MS/MS analysis; format: ADME
In short: (§3)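 Substrate incubated with CYP3A4 Supersomes (100 pmol) in KPi buffer at 37°C for 1 h, with and without NADPH, plus a no-enzyme control. Products by LC/Q-TOF MS, positive ESI, m/z 100–1500, cone 35 V, low-energy (6 eV) and ramped high-energy modes.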

Cytochrome P450 3A4 [19] = target: T1, Cytochrome P450 3A4; test: Drug level of the compound assessed as CYP3A4 (unknown origin)-mediated metabolite formation treated with N-desalkyl-ITZ by LC/MS/MS analysis; format: ADME; in short: as §3
Cytochrome P450 3A4 [20] = target: T1, Cytochrome P450 3A4; test: Drug level of the compound assessed as CYP3A4 (unknown origin) coexpressing P450 reductase and cytochrome-b5-mediated metabolite formation treated with trans-ITZ by LC/MS/MS analysis; format: ADME
Cytochrome P450 3A4 [21] = target: T1, Cytochrome P450 3A4; test: Inhibition of CYP3A4 in human liver microsomes using midazolam as substrates after 5 mins by LC/MS analysis in presence of NADPH; format: ADME
In short: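 Pooled HLM (0.025 mg/ml, CYP3A5*3/*3) with midazolam 1 μM in KPi. Inhibitor range 5–1000 nM for trans isomers. 5-min preincubation at 37°C, then NADPH 1 mM final, run for 2 min. Stopped with ethyl acetate, d4-1'-OH-MDZ added as internal standard. IC50 from fit of remaining-activity equation.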

Cytochrome P450 3A4 [22] = target: T1, Cytochrome P450 3A4; test: Drug level of the compound assessed as CYP3A4 (unknown origin)-mediated metabolite formation treated with cis-ITZ by LC/MS/MS analysis; format: ADME; in short: as §3
Cytochrome P450 3A4 [23] = target: T1, Cytochrome P450 3A4; test: Drug level of the compound assessed as CYP3A4 (unknown origin)-mediated metabolite formation treated with 3'-OH-ITZ by LC/MS/MS analysis; format: ADME; in short: as §3
Cytochrome P450 3A4 [24] = target: T1, Cytochrome P450 3A4; test: Drug level of the compound assessed as CYP3A4 (unknown origin) coexpressing P450 reductase and cytochrome-b5-mediated metabolite formation treated with trans-(2S,4S,2'S)-ITZ by LC/MS/MS analysis; format: ADME
Cytochrome P450 3A4 [25] = target: T1, Cytochrome P450 3A4; test: Drug level of the compound assessed as purified CYP3A4 (unknown origin)-mediated metabolite formation treated with trans-(2S,4S,2'S)-ITZ by LC/MS/MS analysis; format: ADME

Drug metabolism (Cytochrome P450 3A4 [1]): metabolite_detected
Drug metabolism (Cytochrome P450 3A4 [2]): metabolite_detected
Drug metabolism (Cytochrome P450 3A4 [3]): metabolite_detected
SMILES: CC[C@H](C)n1ncn(-c2ccc(N3CCN(c4ccc(OC[C@@H]5CO[C@@](Cn6cncn6)(c6ccc(Cl)cc6Cl)O5)cc4)CC3)cc2)c1=O

Drug metabolism (Cytochrome P450 3A4 [1]): metabolite_detected
Drug metabolism (Cytochrome P450 3A4 [2]): metabolite_detected
Drug metabolism (Cytochrome P450 3A4 [3]): metabolite_detected
SMILES: CC[C@H](C)n1ncn(-c2ccc(N3CCN(c4ccc(OC[C@H]5CO[C@](Cn6cncn6)(c6ccc(Cl)cc6Cl)O5)cc4)CC3)cc2)c1=O

Drug metabolism (Cytochrome P450 3A4 [1]): metabolite_detected
Drug metabolism (Cytochrome P450 3A4 [2]): metabolite_detected
Drug metabolism (Cytochrome P450 3A4 [3]): metabolite_detected
SMILES: CC[C@@H](C)n1ncn(-c2ccc(N3CCN(c4ccc(OC[C@H]5CO[C@](Cn6cncn6)(c6ccc(Cl)cc6Cl)O5)cc4)CC3)cc2)c1=O

Drug metabolism (Cytochrome P450 3A4 [4]): metabolite_detected
Kcat (Cytochrome P450 3A4 [5]): 0.0198 s⁻¹
Drug metabolism (Cytochrome P450 3A4 [6]): metabolite_detected
Kcat (Cytochrome P450 3A4 [7]): 0.0042 s⁻¹
Drug metabolism (Cytochrome P450 3A4 [8]): metabolite_detected
Drug metabolism (Cytochrome P450 3A4 [9]): metabolite_detected
Drug metabolism (Cytochrome P450 3A4 [10]): metabolite_detected
SMILES: CC[C@H](C)n1ncn(-c2ccc(N3CCN(c4ccc(OC[C@H]5CO[C@@](Cn6cncn6)(c6ccc(Cl)cc6Cl)O5)cc4)CC3)cc2)c1=O

Kcat (Cytochrome P450 3A4 [5]): 0.0183 s⁻¹
Kcat (Cytochrome P450 3A4 [7]): 0.0041 s⁻¹
SMILES: CC[C@@H](C)n1ncn(-c2ccc(N3CCN(c4ccc(OC[C@H]5CO[C@@](Cn6cncn6)(c6ccc(Cl)cc6Cl)O5)cc4)CC3)cc2)c1=O

Kcat (Cytochrome P450 3A4 [5]): 0.0214 s⁻¹
Kcat (Cytochrome P450 3A4 [7]): 0.0038 s⁻¹
SMILES: CC[C@H](C)n1ncn(-c2ccc(N3CCN(c4ccc(OC[C@@H]5CO[C@](Cn6cncn6)(c6ccc(Cl)cc6Cl)O5)cc4)CC3)cc2)c1=O

Kcat (Cytochrome P450 3A4 [5]): 0.0159 s⁻¹
Kcat (Cytochrome P450 3A4 [7]): 0.0032 s⁻¹
SMILES: CC[C@@H](C)n1ncn(-c2ccc(N3CCN(c4ccc(OC[C@@H]5CO[C@](Cn6cncn6)(c6ccc(Cl)cc6Cl)O5)cc4)CC3)cc2)c1=O

Drug metabolism [11]: 87 ng
Drug metabolism (Cytochrome P450 3A4 [12]): metabolite_detected
Kd (Cytochrome P450 3A4 [13]): 12.8 µM
Drug metabolism [14]: 429 ng
inhibition at 5 min, 15 µM (CYP3A4): < 50%
Drug metabolism [15]: 1114 ng
Drug metabolism [16]: 319 ng
Drug metabolism (Cytochrome P450 3A4 [17]): metabolite_detected
Drug metabolism (Cytochrome P450 3A4 [18]): metabolite_detected
Drug metabolism (Cytochrome P450 3A4 [19]): metabolite_detected
Drug metabolism (Cytochrome P450 3A4 [20]): metabolite_detected
IC50 (Cytochrome P450 3A4 [21]): > 15 µM
Drug metabolism (Cytochrome P450 3A4 [22]): metabolite_detected
Drug metabolism (Cytochrome P450 3A4 [23]): metabolite_detected
SMILES: O=C(Cn1cncn1)c1ccc(Cl)cc1Cl

Drug metabolism (Cytochrome P450 3A4 [24]): metabolite_detected
Drug metabolism (Cytochrome P450 3A4 [25]): metabolite_detected
Drug metabolism (Cytochrome P450 3A4 [22]): metabolite_detected
SMILES: CCC(C)n1ncn(-c2ccc(N3CCN(c4ccc(OCC(O)C=O)cc4)CC3)cc2)c1=O (centres undefined)

Drug metabolism (Cytochrome P450 3A4 [24]): metabolite_detected
Drug metabolism (Cytochrome P450 3A4 [25]): metabolite_detected
Drug metabolism (Cytochrome P450 3A4 [22]): metabolite_detected
SMILES: CCC(C)n1ncn(-c2ccc(N3CCN(c4ccc(OCC(=O)CO)cc4)CC3)cc2)c1=O (centres undefined)

Drug metabolism (Cytochrome P450 3A4 [12]): metabolite_detected
Drug metabolism (Cytochrome P450 3A4 [17]): metabolite_detected
Drug metabolism (Cytochrome P450 3A4 [25]): metabolite_not_detected
Drug metabolism (Cytochrome P450 3A4 [20]): metabolite_detected
SMILES: CCC(C)n1ncn(-c2ccc(N3CCN(c4ccc(OCC(O)CO)cc4)CC3)cc2)c1=O (centres undefined)

Drug metabolism (Cytochrome P450 3A4 [1]): metabolite_detected
Drug metabolism (Cytochrome P450 3A4 [2]): metabolite_detected
Drug metabolism (Cytochrome P450 3A4 [3]): metabolite_detected
SMILES: CC[C@@H](C)n1ncn(-c2ccc(N3CCN(c4ccc(OC[C@@H]5CO[C@@](Cn6cncn6)(c6ccc(Cl)cc6Cl)O5)cc4)CC3)cc2)c1=O
